Test results published in ChEMBL document CHEMBL4382197, “Discovery of QCA570 as an Exceptionally Potent and Efficacious Proteolysis Targeting Chimera (PROTAC) Degrader of the Bromodomain and Extra-Terminal (BET) Proteins Capable of Inducing Complete and Durable Tumor Regression” (J Med Chem, 2018).
The source made the active and inactive calls. The calls are words filed in the database; no cut-off is given here.

Key:
[1] = molecular target: Protein cereblon/Bromodomain-containing protein 2/Cullin-4A (Homo sapiens) (UniProt P25440+Q96SW2+Q13619); experiment: Protac activity at cereblon/cullin 4A/BRD2 in human RS4:11 cells assessed as BRD2 degradation at 0.5 nM after 3 hrs in presence of neddylation inhibitor MLN4924 by Western blot analysis; type: cell-based
Procedure, shortened: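 RS4;11 cells were pre-treated for 2 h with DMSO, lenalidomide (10 μM), MLN4924 (1 μM) or MG-132 (20 μM). The degrader was then added at 0.5 nM for 3 h. Lysates were immunoblotted for BRD2, BRD3 and BRD4, with GAPDH as loading control.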

RS4-11 [2] = experiment: Induction of apoptosis in human RS4:11 cells after 24 to 48 hrs by Annexin V/propidium iodine-double staining-based flow cytometry; type: functional, cell-based
Procedure, shortened: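 Leukemia cells were treated for 24 h or 48 h at the indicated concentrations. They were then collected, washed in cold PBS and stained with Annexin V and propidium iodide. Apoptotic fraction was measured by flow cytometry.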

Mus musculus = experiment: In vivo Protac activity at cereblon/cullin/BET in tumor of human RS4:11 cells xenografted in SCID mouse assessed as reduction in cMyc protein expression at 1 to 5 mg/kg, iv administered as single dose and measured at 1 to 24 hrs post dose by Western blot analysis; type: functional, organism-based
Procedure, shortened: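 SCID mice bearing subcutaneous RS4;11 tumors were given a single intravenous dose of 1 or 5 mg/kg. Tumors were harvested at 1, 6 and 24 h, two mice per time point. Tissue was ground in liquid nitrogen and lysed in CST buffer with protease inhibitors. 20 µg lysate per lane was probed for BRD2, BRD3, BRD4, c-Myc and cleaved PARP, with GAPDH as loading control.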

[3] = Drug uptake in intestine of SCID mouse xenografted with human RS4:11 cells at 5 mg/kg, iv measured at 6 hrs by LC-MS/MS analysis; type: ADME, organism-based; conditions: in vivo, BLD = below limit of detection
Procedure, shortened: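 Female SCID mice with RS4;11 tumors received a single 5 mg/kg intravenous dose in 20% PCP/80% PBS. Plasma (heparin) and tissues were taken at 1, 3 and 6 h, one mouse per time point in duplicate. Plasma was precipitated with acetonitrile containing internal standard. Tissues were homogenized 5:1 in 20% acetonitrile. Quantified by LC-MS/MS against spiked plasma standards (2–2000 ng/mL); values in ng/ml or ng/g.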

RS4-11 [4] = experiment: Antitumor activity against human RS4:11 cells xenografted in SCID mouse assessed tumor growth inhibition at 5 mg/kg, iv administered weekly; type: functional, organism-based
Procedure, shortened: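 RS4;11 xenografts: 5×10^6 cells in 50% Matrigel injected subcutaneously on the dorsal side of SCID mice, one tumor per mouse. Randomized to treatment or vehicle at ~100 mm3. Intravenous dosing on several schedules, including 3 times per week for 3 weeks and weekly. Volume = L × W2/2; body weight tracked.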

MV4-11 = experiment: Antitumor activity against human MV4-11 cells xenografted in SCID mouse assessed tumor regression at 5 mg/kg, iv administered 3 times per week for 2 weeks; type: functional, organism-based
Procedure, shortened: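 MV4;11 xenografts: 5×10^6 cells in 50% Matrigel injected subcutaneously on the dorsal side of SCID mice, one tumor per mouse. Mice randomized at ~100 mm3. Dosed intravenously three times a week for two weeks. Tumor volume = L × W2/2; body weight monitored.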

Sequence of Protein cereblon/Bromodomain-containing protein 2/Cullin-4A (Homo sapiens) (P25440 whole entry, looked up): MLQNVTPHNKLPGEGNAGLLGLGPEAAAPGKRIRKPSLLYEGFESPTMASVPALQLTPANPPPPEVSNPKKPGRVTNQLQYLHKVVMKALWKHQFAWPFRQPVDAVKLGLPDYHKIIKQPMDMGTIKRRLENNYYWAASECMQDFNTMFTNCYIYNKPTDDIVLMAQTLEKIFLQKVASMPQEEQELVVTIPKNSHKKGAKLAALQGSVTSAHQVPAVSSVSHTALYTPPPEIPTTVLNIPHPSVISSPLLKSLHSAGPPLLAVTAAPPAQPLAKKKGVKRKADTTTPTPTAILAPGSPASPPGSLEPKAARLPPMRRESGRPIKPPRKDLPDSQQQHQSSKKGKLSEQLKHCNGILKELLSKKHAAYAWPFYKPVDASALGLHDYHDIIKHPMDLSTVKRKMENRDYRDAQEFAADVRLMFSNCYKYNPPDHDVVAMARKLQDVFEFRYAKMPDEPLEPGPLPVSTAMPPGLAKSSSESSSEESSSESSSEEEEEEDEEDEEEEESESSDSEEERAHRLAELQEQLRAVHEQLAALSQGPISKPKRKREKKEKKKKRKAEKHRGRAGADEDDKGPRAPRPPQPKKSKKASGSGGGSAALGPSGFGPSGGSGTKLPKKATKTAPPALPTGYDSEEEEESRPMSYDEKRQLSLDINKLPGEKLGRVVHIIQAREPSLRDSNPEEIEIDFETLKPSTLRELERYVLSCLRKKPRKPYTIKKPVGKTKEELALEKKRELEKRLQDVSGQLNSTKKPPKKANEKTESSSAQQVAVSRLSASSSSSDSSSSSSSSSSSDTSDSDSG
Sequence of Protein cereblon/Bromodomain-containing protein 2/Cullin-4A (Homo sapiens) (Q13619 whole entry, looked up): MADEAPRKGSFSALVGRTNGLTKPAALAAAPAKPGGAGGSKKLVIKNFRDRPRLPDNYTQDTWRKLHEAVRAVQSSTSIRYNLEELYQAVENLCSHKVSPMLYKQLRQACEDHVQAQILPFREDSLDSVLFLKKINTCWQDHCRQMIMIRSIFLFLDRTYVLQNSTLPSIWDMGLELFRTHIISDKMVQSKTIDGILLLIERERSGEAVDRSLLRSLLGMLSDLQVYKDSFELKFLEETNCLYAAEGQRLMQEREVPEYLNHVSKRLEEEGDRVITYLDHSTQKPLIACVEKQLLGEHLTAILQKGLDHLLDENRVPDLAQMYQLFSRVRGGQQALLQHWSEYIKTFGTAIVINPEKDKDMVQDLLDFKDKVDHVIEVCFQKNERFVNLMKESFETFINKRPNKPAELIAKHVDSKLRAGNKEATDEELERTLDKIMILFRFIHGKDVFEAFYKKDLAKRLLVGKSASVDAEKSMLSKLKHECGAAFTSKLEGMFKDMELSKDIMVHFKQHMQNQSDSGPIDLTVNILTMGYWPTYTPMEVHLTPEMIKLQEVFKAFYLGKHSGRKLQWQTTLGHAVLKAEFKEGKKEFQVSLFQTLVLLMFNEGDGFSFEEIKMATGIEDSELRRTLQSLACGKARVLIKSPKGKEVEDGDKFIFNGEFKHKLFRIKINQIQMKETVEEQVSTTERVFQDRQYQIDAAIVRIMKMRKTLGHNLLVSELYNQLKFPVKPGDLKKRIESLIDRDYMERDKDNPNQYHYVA
Sequence of Protein cereblon/Bromodomain-containing protein 2/Cullin-4A (Homo sapiens) (Q96SW2 whole entry, looked up): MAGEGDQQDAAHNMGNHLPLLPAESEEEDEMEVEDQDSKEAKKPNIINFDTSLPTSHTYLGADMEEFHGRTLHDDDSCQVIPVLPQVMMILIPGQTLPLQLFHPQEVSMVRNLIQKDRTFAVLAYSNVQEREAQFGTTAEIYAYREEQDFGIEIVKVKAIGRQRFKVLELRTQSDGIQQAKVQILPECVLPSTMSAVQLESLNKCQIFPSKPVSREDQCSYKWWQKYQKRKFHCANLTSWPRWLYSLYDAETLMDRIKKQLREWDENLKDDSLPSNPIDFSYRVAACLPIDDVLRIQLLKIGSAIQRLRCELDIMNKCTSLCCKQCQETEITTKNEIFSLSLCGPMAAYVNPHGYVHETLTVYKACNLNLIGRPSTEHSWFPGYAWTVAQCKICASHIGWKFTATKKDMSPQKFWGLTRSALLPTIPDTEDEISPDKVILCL

Activity [1]: inactive
Drug uptake [3]: Bld
Compound: Cc1nnc2n1Cc1sc(C#Cc3cnn(CCCC#Cc4cccc5c4CN(C4CCC(=O)NC4=O)C5=O)c3)c(Cc3ccccc3)c1OC2 (stereo unspecified)
Activity (RS4-11 [2]): Dose-dependent effect
Activity (Mus musculus): Active
TGI (RS4-11 [4]): Active
Activity (MV4-11): Active
